ChEMBL document CHEMBL4689842, “EUbOPEN Chemogenomics Library wave 1” (2021)
Several values for one entry are separate records, joined by “and”; a condition that tells them apart may be missing. Equal entries are not always repeated.

System: Fibroblast
Assay: Multiplex assay against human fibroblast
Format: toxicity, cell-based
In short: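 Per cents of healthy-nucleus cells form the tubulin, mitochondrial-mass and membrane-permeability phenotype values. Live cells were stained at seeding with Hoechst33342, BioTracker Green Microtubule Cytoskeleton Dye, MitoTracker Red and Annexin V Alexa Fluor 680. After compound addition they were imaged on a CQ1 microscope at 37°C and 5% CO2, and CellPathfinder machine-learning gating split them into Hoechst high-intensity objects or normal cells, normal cells into healthy, pyknosed or fragmented nuclei, and pyknosed cells into mitotic or apoptotic.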

[1] = 12 h, 1 µM, compound concentration 1 uM, replicate 1
[2] = 12 h, 1 µM, compound concentration 1 uM, replicate 2
[3] = 12 h, 10 µM, compound concentration 10 uM, replicate 1
[4] = 12 h, 10 µM, compound concentration 10 uM, replicate 2
[5] = 24 h, 1 µM, compound concentration 1 uM, replicate 1
[6] = 24 h, 1 µM, compound concentration 1 uM, replicate 2
[7] = 24 h, 10 µM, compound concentration 10 uM, replicate 1
[8] = 24 h, 10 µM, compound concentration 10 uM, replicate 2
[9] = 48 h, 1 µM, compound concentration 1 uM, replicate 1
[10] = 48 h, 1 µM, compound concentration 1 uM, replicate 2
[11] = 48 h, 10 µM, compound concentration 10 uM, replicate 1
[12] = 48 h, 10 µM, compound concentration 10 uM, replicate 2

CS(=O)(=O)N1CCCC(NC(=O)[C@H](CCC2CCCCC2)NC(=O)c2ccc(CNc3ncnc4c3nnn4-c3ccccc3)cc2)C1 (stereo not given in full) [SR-301]
Population Apoptotic (%) [1]: 58% and 60% and 56% | Population Fragmented Nuclei (%) [1]: 22% and 18% and 20% | Population Healthy Nuclei (%) [1]: 31% and 27% and 35% | Population Hoechst High Intensity Objects (%) [1]: 21% and 15% and 12% | Population Membrane Permeable-Phenotype (%) [1]: 16% and 32% and 28% | Population Mitochondria Different-Phenotype (%) [1]: 13% and 12% and 26% | Population Mitotic Cells (%) [1]: 41% and 39% and 43% | Population Normal (%) [1]: 78% and 84% and 87% | Population Pyknosed Nuclei (%) [1]: 46% and 53% and 44% | Population Tubulin-Different-Phenotype (%) [1]: 47% and 61% and 57% | Total Cell Count [1]: 146 and 134 | Population Apoptotic (%) [2]: 25% and 63% and 33% | Population Fragmented Nuclei (%) [2]: 14% and 11% and 7% | Population Healthy Nuclei (%) [2]: 81% and 70% and 89% | Population Mitochondria Different-Phenotype (%) [2]: 20% and 14% and 10% | Population Mitotic Cells (%) [2]: 75% and 36% and 66% | Population Normal (%) [2]: 80% and 86% and 94% | Population Tubulin-Different-Phenotype (%) [2]: 21% and 19% and 12% | Total Cell Count [2]: 135 and 58 and 69 | Population Apoptotic (%) [3]: 94% and 85% and 73% | Population Fragmented Nuclei (%) [3]: 34% and 37% and 21% | Population Healthy Nuclei (%) [3]: 20% and 17% and 28% | Population Hoechst High Intensity Objects (%) [3]: 19% and 17% and 12% | Population Membrane Permeable-Phenotype (%) [3]: 36% and 16% and 19% | Population Mitochondria Different-Phenotype (%) [3]: 20% and 25% and 36% | Population Normal (%) [3]: 80% and 82% and 87% | Population Pyknosed Nuclei (%) [3]: 45% and 44% and 50% | Population Tubulin-Different-Phenotype (%) [3]: 32% and 48% and 51% | Total Cell Count [3]: 153 and 216 and 163 | Population Apoptotic (%) [4]: 80% and 75% and 41% | Population Fragmented Nuclei (%) [4]: 39% and 27% | Population Healthy Nuclei (%) [4]: 25% and 58% | Population Membrane Permeable-Phenotype (%) [4]: 61% and 54% and 30% | Population Mitochondria Different-Phenotype (%) [4]: 66% and 54% and 34% | Population Mitotic Cells (%) [4]: 20% and 25% and 58% | Population Normal (%) [4]: 89% and 95% and 97% | Population Pyknosed Nuclei (%) [4]: 39% and 47% and 20% | Population Tubulin-Different-Phenotype (%) [4]: 55% and 54% and 34% | Total Cell Count [4]: 89 and 86 and 105 | Population Apoptotic (%) [5]: 58% and 59% and 61% | Population Fragmented Nuclei (%) [5]: 20% and 24% and 25% | Population Healthy Nuclei (%) [5]: 39% and 33% and 42% | Population Hoechst High Intensity Objects (%) [5]: 18% and 10% | Population Membrane Permeable-Phenotype (%) [5]: 35% and 23% and 20% | Population Mitochondria Different-Phenotype (%) [5]: 17% and 9% and 18% | Population Mitotic Cells (%) [5]: 41% and 40% and 38% | Population Normal (%) [5]: 81% and 89% | Population Pyknosed Nuclei (%) [5]: 41% and 42% and 31% | Population Tubulin-Different-Phenotype (%) [5]: 53% and 66% and 52% | Total Cell Count [5]: 123 and 142 and 153 | Population Fragmented Nuclei (%) [6]: 12% and 7% | Population Healthy Nuclei (%) [6]: 78% and 80% and 86% | Population Membrane Permeable-Phenotype (%) [6]: 7% and 6% and 3% | Population Mitochondria Different-Phenotype (%) [6]: 20% and 10% and 8% | Population Mitotic Cells (%) [6]: 87% and 60% and 55% | Population Normal (%) [6]: 80% and 95% and 96% | Population Pyknosed Nuclei (%) [6]: 9% and 12% and 6% | Population Tubulin-Different-Phenotype (%) [6]: 13% and 26% and 14% | Total Cell Count [6]: 148 and 64 and 84 | Population Apoptotic (%) [7]: 84% and 87% | Population Fragmented Nuclei (%) [7]: 31% and 40% and 42% | Population Healthy Nuclei (%) [7]: 24% and 22% | Population Hoechst High Intensity Objects (%) [7]: 20% and 15% and 21% | Population Membrane Permeable-Phenotype (%) [7]: 23% and 21% and 17% | Population Mitochondria Different-Phenotype (%) [7]: 43% and 48% and 34% | Population Mitotic Cells (%) [7]: 15% and 12% | Population Normal (%) [7]: 79% and 84% and 78% | Population Pyknosed Nuclei (%) [7]: 43% and 36% and 35% | Population Tubulin-Different-Phenotype (%) [7]: 63% and 53% and 68% | Total Cell Count [7]: 154 and 214 and 166 | Population Apoptotic (%) [8]: 91% and 94% and 89% | Population Fragmented Nuclei (%) [8]: 25% and 32% and 19% | Population Hoechst High Intensity Objects (%) [8]: 9% | Population Mitotic Cells (%) [8]: 8% and 5% and 10% | Population Normal (%) [8]: 90% | Population Pyknosed Nuclei (%) [8]: 49% and 50% and 21% | Total Cell Count [8]: 98 and 89 and 110 | Population Apoptotic (%) [9]: 75% and 70% | Population Fragmented Nuclei (%) [9]: 38% and 39% and 30% | Population Healthy Nuclei (%) [9]: 46% and 41% | Population Hoechst High Intensity Objects (%) [9]: 25% and 18% | Population Membrane Permeable-Phenotype (%) [9]: 32% and 27% and 25% | Population Mitochondria Different-Phenotype (%) [9]: 8% and 9% and 10% | Population Mitotic Cells (%) [9]: 25% and 30% | Population Normal (%) [9]: 74% and 81% | Population Pyknosed Nuclei (%) [9]: 16% and 19% and 23% | Population Tubulin-Different-Phenotype (%) [9]: 43% and 48% and 50% | Total Cell Count [9]: 135 and 127 and 148 | Population Apoptotic (%) [10]: 100% and 60% | Population Fragmented Nuclei (%) [10]: 19% and 21% and 22% | Population Healthy Nuclei (%) [10]: 80% and 73% and 75% | Population Hoechst High Intensity Objects (%) [10]: 8% and 7% and 5% | Population Membrane Permeable-Phenotype (%) [10]: 20% and 15% and 13% | Population Mitochondria Different-Phenotype (%) [10]: 3% and 1% | Population Normal (%) [10]: 91% and 92% and 94% | Population Pyknosed Nuclei (%) [10]: 0% and 4% and 1% | Population Tubulin-Different-Phenotype (%) [10]: 39% and 17% and 40% | Total Cell Count [10]: 131 and 116 and 118 | Population Apoptotic (%) [11]: 85% and 83% and 92% | Population Fragmented Nuclei (%) [11]: 41% and 44% and 50% | Population Healthy Nuclei (%) [11]: 22% and 29% and 25% | Population Hoechst High Intensity Objects (%) [11]: 20% and 26% | Population Membrane Permeable-Phenotype (%) [11]: 32% and 23% | Population Mitochondria Different-Phenotype (%) [11]: 40% and 48% and 30% | Population Mitotic Cells (%) [11]: 15% and 16% and 7% | Population Normal (%) [11]: 79% and 73% | Population Pyknosed Nuclei (%) [11]: 35% and 25% | Population Tubulin-Different-Phenotype (%) [11]: 48% and 44% and 53% | Total Cell Count [11]: 141 and 195 | Population Apoptotic (%) [12]: 84% and 100% and 94% | Population Fragmented Nuclei (%) [12]: 51% and 53% | Population Healthy Nuclei (%) [12]: 35% and 24% and 30% | Population Hoechst High Intensity Objects (%) [12]: 16% and 29% | Population Membrane Permeable-Phenotype (%) [12]: 34% and 14% and 27% | Population Mitochondria Different-Phenotype (%) [12]: 78% and 85% and 72% | Population Mitotic Cells (%) [12]: 0% and 5% | Population Normal (%) [12]: 83% and 70% | Population Pyknosed Nuclei (%) [12]: 20% and 24% and 15% | Population Tubulin-Different-Phenotype (%) [12]: 34% and 32% and 54% | Total Cell Count [12]: 89 and 137 and 153
